Data reported in ChEMBL document CHEMBL1149634, “1-Acylthiosemicarbazides, 1,2,4-triazole-5(4H)-thiones, 1,3,4-thiadiazoles and hydrazones containing 5-methyl-2-benzoxazolinones: synthesis, analgesic-anti-inflammatory and antimicrobial activities” (2007).
≈ marks a conversion by molar mass, not a printed value.

What was measured:
Staphylococcus aureus = assay: Antibacterial activity against Staphylococcus aureus ATCC 29213 after 24 hrs by broth microdilution test; assay type: functional; settings: ATCC 29213, 24 h
Summary of the method: (§1)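 NCCLS broth microdilution in Mueller-Hinton broth with an inoculum of 5 × 10^5 cfu/mL. Compounds were dissolved in DMSO, diluted in sterile water, and tested as twofold dilutions from 512 to 0.5 µg/mL. Plates were incubated at 35 °C for 24 h. MIC is the lowest concentration preventing visible growth.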

Mus musculus [1] = assay: Analgesic activity in mouse assessed as inhibition of hind paw lick at 100 mg/kg, ip by hot plate test; assay type: functional; settings: route intraperitoneal
Mus musculus [2] = assay: Analgesic activity in mouse assessed as inhibition of acetic acid induced-abdominal writhing at 100 mg/kg, ip by Koster test; assay type: functional; settings: Abdomen, route intraperitoneal
Mus musculus [3] = assay: Antiinflammatory activity against carrageenan-induced hind paw oedema in mouse assessed as inhibition of swelling thickness at 100 mg/kg, po after 90 mins; assay type: functional; settings: 1.5 h
Summary of the method: (§2)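 Fasted mice (n = 5–6) were dosed orally with the sample in 0.5% CMC/water. One hour later, carrageenan (0.5 mg/25 µl in 154 mM saline) was injected subplantar into the right hind paw. The right-minus-left footpad thickness difference was measured with dial gauge callipers every 90 min over 6 h. Inhibition % is calculated versus vehicle control; mean ± SEM, Student's t test.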

Mus musculus [4] = assay: Antiinflammatory activity against carrageenan-induced hind paw oedema in mouse assessed as swelling thickness at 50 mg/kg, po after 90 mins; assay type: functional; summary of the method: as §2
Mus musculus [5] = assay: Antiinflammatory activity against carrageenan-induced hind paw oedema in mouse assessed as inhibition of swelling thickness at 200 mg/kg, po after 90 mins; assay type: functional; settings: 1.5 h; summary of the method: as §2
Mus musculus [6] = assay: Antiinflammatory activity against carrageenan-induced hind paw oedema in mouse assessed as inhibition of swelling thickness at 100 mg/kg, po after 180 mins; assay type: functional; settings: 3 h; summary of the method: as §2
Mus musculus [7] = assay: Antiinflammatory activity against carrageenan-induced hind paw oedema in mouse assessed as swelling thickness at 50 mg/kg, po after 180 mins; assay type: functional; summary of the method: as §2
Mus musculus [8] = assay: Antiinflammatory activity against carrageenan-induced hind paw oedema in mouse assessed as inhibition of swelling thickness at 100 mg/kg, po after 270 mins; assay type: functional; settings: 4.5 h; summary of the method: as §2
Mus musculus [9] = assay: Antiinflammatory activity against carrageenan-induced hind paw oedema in mouse assessed as swelling thickness at 50 mg/kg, po after 270 mins; assay type: functional; summary of the method: as §2
Mus musculus [10] = assay: Antiinflammatory activity against carrageenan-induced hind paw oedema in mouse assessed as inhibition of swelling thickness at 200 mg/kg, po after 270 mins; assay type: functional; settings: 4.5 h; summary of the method: as §2
Mus musculus [11] = assay: Antiinflammatory activity against carrageenan-induced hind paw oedema in mouse assessed as inhibition of swelling thickness at 100 mg/kg, po after 360 mins; assay type: functional; settings: 6 h; summary of the method: as §2
Mus musculus [12] = assay: Antiinflammatory activity against carrageenan-induced hind paw oedema in mouse assessed as swelling thickness at 50 mg/kg, po after 360 mins; assay type: functional; summary of the method: as §2
Mus musculus [13] = assay: Antiinflammatory activity against carrageenan-induced hind paw oedema in mouse assessed as inhibition of swelling thickness at 200 mg/kg, po after 360 mins; assay type: functional; settings: 6 h; summary of the method: as §2
Enterococcus faecalis = assay: Antibacterial activity against Enterococcus faecalis ATCC 29212 after 24 hrs by broth microdilution test; assay type: functional; settings: ATCC 29212, 24 h; summary of the method: as §1
Escherichia coli = assay: Antibacterial activity against Escherichia coli ATCC 25922 after 24 hrs by broth microdilution test; assay type: functional; settings: ATCC 25922, 24 h; summary of the method: as §1
Pseudomonas aeruginosa = assay: Antibacterial activity against Pseudomonas aeruginosa ATCC 27853 after 24 hrs by broth microdilution test; assay type: functional; settings: ATCC 27853, 24 h; summary of the method: as §1
Candida albicans = assay: Antifungal activity against Candida albicans ATCC 90028 after 48 hrs by broth microdilution test; assay type: functional; settings: ATCC 90028, 48 h
Summary of the method: (§3)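 Yeasts tested by NCCLS M27-A broth microdilution in RPMI 1640 (with L-glutamine, without sodium bicarbonate) with an inoculum of 0.5–2.5 × 10^3 cfu/mL. Compounds were prepared from DMSO solution diluted in water as twofold dilutions from 512 to 0.5 µg/mL. Plates were incubated at 35 °C for 48 h. MIC is the lowest concentration giving no visible growth.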

Pichia kudriavzevii = assay: Antifungal activity against Candida krusei ATCC 6258 after 48 hrs by broth microdilution test; assay type: functional; settings: ATCC 6258, 48 h; summary of the method: as §3
Candida parapsilosis = assay: Antifungal activity against Candida parapsilosis ATCC 22019 after 48 hrs by broth microdilution test; assay type: functional; settings: Lodderomyces parapsilosis, ATCC 22019, 48 h; summary of the method: as §3
Mus musculus [14] = assay: Antiinflammatory activity against carrageenan-induced hind paw oedema in mouse assessed as inhibition of swelling thickness at 200 mg/kg, po after 180 mins; assay type: functional; settings: 3 h; summary of the method: as §2
Mus musculus [15] = assay: Toxicity in mouse assessed as ulceration effect at 200 mg/kg; assay type: functional, organism-based; parameters: dose 200 mg/kg
Summary of the method: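 Mice given 200 mg/kg orally in the carrageenan oedema study were killed under deep ether anaesthesia 6 h after treatment. Stomachs were opened along the greater curvature and examined under a dissecting microscope for lesions or bleeding. Result is expressed as the ratio of ulcerated animals per group.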

Mus musculus [16] = assay: Antiinflammatory activity against carrageenan-induced hind paw oedema in mouse assessed as swelling thickness at 100 mg/kg, po after 360 mins; assay type: functional; summary of the method: as §2
Mus musculus [17] = assay: Antiinflammatory activity against carrageenan-induced hind paw oedema in mouse assessed as swelling thickness at 100 mg/kg, po after 270 mins; assay type: functional; summary of the method: as §2

SMILES | MIC (Staphylococcus aureus) [µg/mL] | inhibition in vivo at 100 mg/kg (Mus musculus [1]) [%] | inhibition in vivo at 100 mg/kg (Mus musculus [2]) [%] | inhibition in vivo at 100 mg/kg (Mus musculus [3]) [%] | Activity (Mus musculus [4]) [%] | inhibition in vivo at 200 mg/kg (Mus musculus [5]) [%] | inhibition in vivo at 100 mg/kg (Mus musculus [6]) [%] | Activity (Mus musculus [7]) [%] | inhibition in vivo at 100 mg/kg (Mus musculus [8]) [%] | Activity (Mus musculus [9]) [%] | inhibition in vivo at 200 mg/kg (Mus musculus [10]) [%] | Activity (Mus musculus [12]) [%] | inhibition in vivo at 200 mg/kg (Mus musculus [13]) [%] | MIC (Enterococcus faecalis) [µg/mL] | MIC (Escherichia coli) [µg/mL] | MIC (Pseudomonas aeruginosa) [µg/mL] | MIC (Candida albicans) [µg/mL] | MIC (Pichia kudriavzevii) [µg/mL] | MIC (Candida parapsilosis) [µg/mL] | inhibition in vivo at 200 mg/kg (Mus musculus [14]) [%] | also measured
CC1(C)S[C@@H]2[C@H](NC(=O)[C@H](N)c3ccccc3)C(=O)N2[C@H]1C(=O)O [AMPICILLIN] | 1 (≈ 2.86 µM) |  |  |  |  |  |  |  |  |  |  |  |  |  |  |  |  |  |  |  | 
Cc1ccc2oc(=O)n(CC(=O)NN)c2c1 | 256 (≈ 1160 µM) | 42 | 73.8 | 84.8 | 92.1 | 65.1 | 70.5 | 88.7 | 39.4 | 108.4 | 54.7 | 101.1 | 51.6 | 512 (≈ 2310 µM) | 256 (≈ 1160 µM) | 256 (≈ 1160 µM) | 128 (≈ 579 µM) | 128 (≈ 579 µM) | 128 (≈ 579 µM) |  | inhibition in vivo at 100 mg/kg (Mus musculus [11]): 27.4%
Cc1ccc2oc(=O)n(Cc3n[nH]c(=S)n3-c3ccccc3)c2c1 | 256 (≈ 757 µM) | 13 | 49.6 | 79.8 | 122.8 | 53.2 | 63.3 | 115.5 | 31.8 | 157.3 | 16.7 | 147.2 | 5.5 | 256 (≈ 757 µM) | 256 (≈ 757 µM) | 256 (≈ 757 µM) | 128 (≈ 378 µM) | 128 (≈ 378 µM) | 128 (≈ 378 µM) | 47.7 | inhibition in vivo at 100 mg/kg (Mus musculus [11]): 27.4%; Activity (Mus musculus [15]): Not toxic
CNC(=S)NNC(=O)Cn1c(=O)oc2ccc(C)cc21 | 512 (≈ 1740 µM) | 23.9 | 61.7 | 64.7 | 118.2 | 58 | 33.8 | 125.2 |  | 187.2 | 35.2 | 188.9 | 27.5 | 256 (≈ 870 µM) | 256 (≈ 870 µM) | 128 (≈ 435 µM) | 128 (≈ 435 µM) | 128 (≈ 435 µM) | 128 (≈ 435 µM) |  | Activity (Mus musculus [15]): Not toxic; Activity (Mus musculus [16]): 85.8%
Cc1ccc2oc(=O)n(CC(=O)N/N=C/c3ccc(Cl)cc3)c2c1 | > 512 | 50.7 | 62.5 | 64.7 | 72.5 | 17.1 | 5.1 | 89 | 5.3 | 111.8 | 17.2 | 107 | 7.7 | > 512 | > 512 | > 512 | 128 (≈ 372 µM) | 256 (≈ 745 µM) | 256 (≈ 745 µM) | 22.8 | inhibition in vivo at 100 mg/kg (Mus musculus [11]): 4.3%
Cc1ccc2oc(=O)n(CC(=O)N/N=C/c3ccccc3)c2c1 | 256 (≈ 828 µM) | 23.9 | 62.5 | 79.8 | 98.3 | 63.5 | 30 | 100.1 |  | 108.8 | 27.2 | 115 |  | 512 (≈ 1660 µM) | 256 (≈ 828 µM) | 256 (≈ 828 µM) | 128 (≈ 414 µM) | 128 (≈ 414 µM) | 128 (≈ 414 µM) | 37.8 | Activity (Mus musculus [17]): 95.4%; Activity (Mus musculus [16]): 84.5%
CCCNC(=S)NNC(=O)Cn1c(=O)oc2ccc(C)cc21 | 256 (≈ 794 µM) | 18.1 | 59.7 | 79.8 | 147.3 | 29.1 | 46.1 | 147.1 | 13 | 188.2 | 11.1 | 176.7 | 6.6 | 512 (≈ 1590 µM) | 256 (≈ 794 µM) | 512 (≈ 1590 µM) | 256 (≈ 794 µM) | 256 (≈ 794 µM) | 256 (≈ 794 µM) | 25.1 | Activity (Mus musculus [16]): 80.6%
CCNC(=S)NNC(=O)Cn1c(=O)oc2ccc(C)cc21 | 256 (≈ 830 µM) | 18.1 | 44.4 | 57.1 | 116.7 | 19.4 | 36.3 | 21.5 | 35.6 | 139.1 | 27.8 | 127.8 | 47.2 | 512 (≈ 1660 µM) | 256 (≈ 830 µM) | 512 (≈ 1660 µM) | 256 (≈ 830 µM) | 256 (≈ 830 µM) | 256 (≈ 830 µM) | 54.6 | inhibition in vivo at 100 mg/kg (Mus musculus [11]): 29.3%; Activity (Mus musculus [15]): Not toxic
OC(Cn1cncn1)(Cn1cncn1)c1ccc(F)cc1F [FLUCONAZOLE] |  |  |  |  |  |  |  |  |  |  |  |  |  |  |  |  | 1 (≈ 3.27 µM) | 64 (≈ 209 µM) | 8 (≈ 26.1 µM) |  | 
